{"source": "ChEMBL document CHEMBL3875168", "about": "“Synthesis and apoptosis inducing studies of triazole linked 3-benzylidene isatin derivatives” (Eur J Med Chem, 2016)", "key": {"[1]": {"test": "Cytotoxicity against human DU145 cells assessed as cell growth inhibition after 48 hrs by MTT assay", "assay_type": "functional, cell-based", "settings": "DU-145, 48 h", "procedure,_shortened": "(§1)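 Cell lines (NCCS) grown in DMEM or RPMI with 10% FBS and antibiotic-antimycotic at 37 °C, 5% CO2, 90% humidity. Cells seeded at 3-5×10^3 per well, treated 48 h with serial dilutions in medium beside vehicle control. Medium replaced with MTT (0.5 mg/mL) for 4 h, absorbance read at 570 nm. IC50 taken from concentration-response curves; sunitinib served as reference.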"}, "[2]": {"test": "Cytotoxicity against human PC3 cells assessed as cell growth inhibition after 48 hrs by MTT assay", "assay_type": "functional, cell-based", "settings": "PC-3, 48 h", "procedure,_shortened": "as §1"}, "[3]": {"test": "Cytotoxicity against human BT549 cells assessed as cell growth inhibition after 48 hrs by MTT assay", "assay_type": "functional, cell-based", "settings": "BT-549, 48 h", "procedure,_shortened": "as §1"}, "[4]": {"test": "Cytotoxicity against human RWPE1 cells assessed as cell growth inhibition after 48 hrs by MTT assay", "assay_type": "toxicity, cell-based, RWPE-1"}, "DU-145 [5]": {"system": "DU-145", "test": "Induction of morphological changes in human DU145 cells assessed as cell shrinkage at 1.25 to 5 uM after 48 hrs by acridine orange/ethidium bromide-dual staining based fluorescence microscopic method", "assay_type": "functional", "procedure,_shortened": "(§2)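 DU145 plated at 1×10^6 cells/mL, treated at several concentrations and kept 48 h at 37 °C in 5% CO2. Equal volumes of acridine orange and ethidium bromide (10 μg/mL) added, and cells imaged within 10 min by fluorescence microscopy (excitation 488 nm, emission 550 nm) at 200x.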"}, "DU-145 [6]": {"system": "DU-145", "test": "Induction of morphological changes in human DU145 cells assessed as membrane blebbing at 1.25 to 5 uM after 48 hrs by acridine orange/ethidium bromide-dual staining based fluorescence microscopic method", "assay_type": "functional, cell-based", "procedure,_shortened": "as §2"}, "DU-145 [7]": {"system": "DU-145", "test": "Induction of morphological changes in human DU145 cells assessed as apoptotic body formation at 1.25 to 5 uM after 48 hrs by acridine orange/ethidium bromide-dual staining based fluorescence microscopic method", "assay_type": "functional, cell-based", "procedure,_shortened": "as §2"}, "DU-145 [8]": {"system": "DU-145", "test": "Induction of apoptosis in human DU145 cells assessed as formation of pyknotic nuclei at 2.5 to 5 uM after 48 hrs by DAPI staining based fluorescence microscopic method", "assay_type": "functional, cell-based", "procedure,_shortened": "(§3)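 DU145 treated for 48 h, PBS-washed, permeabilized with 0.1% Tween 20 for 10 min and stained with 1 μM DAPI. Nuclear morphology of control and treated cells viewed by fluorescence microscopy (excitation 359 nm, emission 461 nm) at 200x.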"}, "DU-145 [9]": {"system": "DU-145", "test": "Induction of apoptosis in human DU145 cells assessed as formation of fragmented nuclei at 2.5 to 5 uM after 48 hrs by DAPI staining based fluorescence microscopic method", "assay_type": "functional, cell-based", "procedure,_shortened": "as §3"}, "DU-145 [10]": {"system": "DU-145", "test": "Induction of apoptosis in human DU145 cells assessed as necrotic cells at 1.25 uM after 24 hrs by Annexin V-FITC/propidium iodide staining based flow cytometry (reference value: 2.14%)", "assay_type": "functional"}, "DU-145 [11]": {"system": "DU-145", "test": "Induction of apoptosis in human DU145 cells assessed as early apoptotic cells at 2.5 uM after 24 hrs by Annexin V-FITC/propidium iodide staining based flow cytometry (reference value: 2.14%)", "assay_type": "functional"}, "DU-145 [12]": {"system": "DU-145", "test": "Induction of apoptosis in human DU145 cells assessed as late apoptotic cells at 1.25 uM after 24 hrs by Annexin V-FITC/propidium iodide staining based flow cytometry (reference value: 5.4%)", "assay_type": "functional"}, "[13]": {"test": "Cell cycle arrest in human DU145 cells assessed as accumulation at sub G1 phase at 2.5 uM after 24 hrs by propidium iodide staining-based flow cytometry (reference value: 0.65%)", "assay_type": "functional", "settings": "DU-145", "procedure,_shortened": "(§4)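 Compound given to DU145 at 2.5 and 5.0 μM for 24 h alongside untreated cells. Cells harvested, PBS-washed, fixed in ice-cold 70% ethanol, then stained 30 min at 37 °C in the dark with propidium iodide (50 μg/mL) plus RNase A (20 μg/mL) in 0.1% Triton X-100. About 10000 events per sample read by flow cytometry; a representative of three independent experiments is shown.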"}, "[14]": {"test": "Cell cycle arrest in human DU145 cells assessed as accumulation at G0/G1 phase at 2.5 uM after 24 hrs by propidium iodide staining-based flow cytometry (reference value: 62.81%)", "assay_type": "functional", "settings": "DU-145", "procedure,_shortened": "as §4"}, "[15]": {"test": "Cell cycle arrest in human DU145 cells assessed as accumulation at S phase at 2.5 uM after 24 hrs by propidium iodide staining-based flow cytometry (reference value: 10.3%)", "assay_type": "functional", "settings": "DU-145", "procedure,_shortened": "as §4"}, "[16]": {"test": "Cell cycle arrest in human DU145 cells assessed as accumulation at sub G1 phase at 5 uM after 24 hrs by propidium iodide staining-based flow cytometry (reference value: 0.65%)", "assay_type": "functional", "settings": "DU-145", "procedure,_shortened": "as §4"}, "DU-145 [17]": {"system": "DU-145", "test": "Induction of apoptosis in human DU145 cells assessed as early apoptotic cells at 1.25 uM after 24 hrs by Annexin V-FITC/propidium iodide staining based flow cytometry (reference value: 2.14%)", "assay_type": "functional"}, "[18]": {"test": "Cell cycle arrest in human DU145 cells assessed as accumulation at S phase at 5 uM after 24 hrs by propidium iodide staining-based flow cytometry (reference value: 10.3%)", "assay_type": "functional", "settings": "DU-145", "procedure,_shortened": "as §4"}, "[19]": {"test": "Cell cycle arrest in human DU145 cells assessed as accumulation at G2/M phase at 5 uM after 24 hrs by propidium iodide staining-based flow cytometry (reference value: 29.66%)", "assay_type": "functional", "settings": "DU-145", "procedure,_shortened": "as §4"}, "[20]": {"test": "Cell cycle arrest in human DU145 cells assessed as accumulation at G2/M phase after 24 hrs by propidium iodide staining-based flow cytometry", "assay_type": "functional", "settings": "DU-145", "procedure,_shortened": "as §4"}, "DU-145 [21]": {"system": "DU-145", "test": "Induction of apoptosis in human DU145 cells assessed as early apoptotic cells at 5 uM after 24 hrs by Annexin V-FITC/propidium iodide staining based flow cytometry (reference value: 2.14%", "assay_type": "functional"}, "DU-145 [22]": {"system": "DU-145", "test": "Induction of apoptosis in human DU145 cells assessed as late apoptotic cells at 5 uM after 24 hrs by Annexin V-FITC/propidium iodide staining based flow cytometry (reference value: 5.4%)", "assay_type": "functional"}, "DU-145 [23]": {"system": "DU-145", "test": "Induction of apoptosis in human DU145 cells assessed as increase in intracellular reactive oxygen species after 6 hrs by DCFDA dye based spectrofluorometer", "assay_type": "functional, cell-based"}, "DU-145 [24]": {"system": "DU-145", "test": "Induction of mitochondrial membrane potential loss in human DU145 cells at 2.5 uM after 24 hrs by flow cytometry (reference value: 5.39%)", "assay_type": "functional"}, "DU-145 [25]": {"system": "DU-145", "test": "Induction of mitochondrial membrane potential loss in human DU145 cells at 5 uM after 24 hrs by flow cytometry (reference value: 5.39%)", "assay_type": "functional"}, "DU-145 [26]": {"system": "DU-145", "test": "Induction of apoptosis in human DU145 cells assessed as increase in cleaved PARP level after 48 hrs by Western blot analysis", "assay_type": "functional, cell-based"}, "DU-145 [27]": {"system": "DU-145", "test": "Induction of apoptosis in human DU145 cells assessed as decrease in Bcl2 level after 48 hrs by Western blot analysis", "assay_type": "functional, cell-based"}, "DU-145 [28]": {"system": "DU-145", "test": "Induction of apoptosis in human DU145 cells assessed as necrotic cells at 5 uM after 24 hrs by Annexin V-FITC/propidium iodide staining based flow cytometry (reference value: 2.14%)", "assay_type": "functional"}, "DU-145 [29]": {"system": "DU-145", "test": "Induction of apoptosis in human DU145 cells assessed as viable cells at 1.25 uM after 24 hrs by Annexin V-FITC/propidium iodide staining based flow cytometry (reference value: 90.32%)", "assay_type": "functional", "settings": "DU-145, 24 h, read-out: Activity"}, "DU-145 [30]": {"system": "DU-145", "test": "Induction of apoptosis in human DU145 cells after 24 hrs by Annexin V-FITC/propidium iodide staining based flow cytometry", "assay_type": "functional, cell-based"}, "DU-145 [31]": {"system": "DU-145", "test": "Induction of apoptosis in human DU145 cells assessed as increase in necrotic cells after 24 hrs by Annexin V-FITC/propidium iodide staining based flow cytometry", "assay_type": "functional, cell-based"}}, "note": "The source made the active and inactive calls. The rule behind the calls is not given here."}
{"smiles": "O=C1Nc2ccc(C(c3ccccc3)c3ccccc3)cc2/C1=C/c1cccc(OCc2cn(Cc3ccccc3)nn2)c1", "values": [{"measurement": "IC50", "setting": "[1]", "result": 3.7, "unit": "µM"}, {"measurement": "IC50", "setting": "[2]", "result": 17.2, "unit": "µM"}, {"measurement": "IC50", "setting": "[3]", "result": 15.8, "unit": "µM"}, {"measurement": "IC50 at 48 h", "setting": "[4]", "result": 21.4, "unit": "µM"}, {"measurement": "Activity", "setting": "DU-145 [5]", "result": "Active"}, {"measurement": "Activity", "setting": "DU-145 [6]", "result": "Active"}, {"measurement": "Activity", "setting": "DU-145 [7]", "result": "Active"}, {"measurement": "Activity", "setting": "DU-145 [8]", "result": "Active"}, {"measurement": "Activity", "setting": "DU-145 [9]", "result": "Active"}, {"measurement": "Activity", "setting": "DU-145 [10]", "result": 1.82, "unit": "%"}, {"measurement": "Activity", "setting": "DU-145 [11]", "result": 18.05, "unit": "%"}, {"measurement": "Activity", "setting": "DU-145 [12]", "result": 9.11, "unit": "%"}, {"measurement": "Activity", "setting": "[13]", "result": 27.6, "unit": "%"}, {"measurement": "Activity", "setting": "[14]", "result": 14.8, "unit": "%"}, {"measurement": "Activity", "setting": "[15]", "result": 12.7, "unit": "%"}, {"measurement": "Activity", "setting": "[16]", "result": 18.3, "unit": "%"}, {"measurement": "Activity", "setting": "DU-145 [17]", "result": 12.6, "unit": "%"}, {"measurement": "Activity", "setting": "[18]", "result": 22.5, "unit": "%"}, {"measurement": "Activity", "setting": "[19]", "result": 48, "unit": "%"}, {"measurement": "Activity", "setting": "[20]", "result": "Dose-dependent effect"}, {"measurement": "Activity", "setting": "DU-145 [21]", "result": 13.64, "unit": "%"}, {"measurement": "Activity", "setting": "DU-145 [22]", "result": 25, "unit": "%"}, {"measurement": "Activity", "setting": "DU-145 [23]", "result": "Dose-dependent effect"}, {"measurement": "Activity", "setting": "DU-145 [24]", "result": 85.24, "unit": "%"}, {"measurement": "Activity", "setting": "DU-145 [25]", "result": 99.7, "unit": "%"}, {"measurement": "Activity", "setting": "DU-145 [26]", "result": "Active"}, {"measurement": "Activity", "setting": "DU-145 [27]", "result": "Active"}, {"measurement": "Activity", "setting": "DU-145 [28]", "result": 15.46, "unit": "%"}, {"measurement": "viability at 1.25 µM", "setting": "DU-145 [29]", "result": 76.5, "unit": "%"}, {"measurement": "Activity", "setting": "DU-145 [30]", "result": "Dose-dependent effect"}, {"measurement": "Activity", "setting": "DU-145 [31]", "result": "Dose-dependent effect"}]}
